B1: Cytochrome P450 2D6 (Homo sapiens) (protein)
chain: MGLEALVPLAVIVAIFLLLVDLMHRRQRWAARYPPGPLPLPGLGNLLHVDFQNTPYCFDQLRRRFGDVFSLQLAWTPVVVLNGLAAVREALVTHGEDTADRPPVPITQILGFGPRSQGVFLARYGPAWREQRRFSVSTLRNLGLGKKSLEQWVTEEAACLCAAFANHSGRPFRPNGLLDKAVSNVIASLTCGRRFEYDDPRFLRLLDLAQEGLKEESGFLREVLNAVPVLLHIPALAGKVLRFQKAFLTQLDELLTEHRMTWDPAQPPRDLTEAFLAEMEKAKGNPESSFNDENLRIVVADLFSAGMVTTSTTLAWGLLLMILHPDVQRRVQQEIDDVIGQVRRPEMGDQAHMPYTTAVIHEVQRFGDIVPLGVTHMTSRDIEVQGFRIPKGTTLITNLSSVLKDEAVWEKPFRFHPEHFLDAQGHFVKPEAFLPFSAGRRACLGEPLARMELFLFFTSLLQHFSFSVPTGQPRPSHHGVFAFLVSPSPYELCAVPR

How the values were obtained:
Cytochrome P450 2D6 [1] = biological target: T1, Cytochrome P450 2D6 (Homo sapiens, UniProt P10635); assay: Binding affinity to human CYP2D6 using bufuralol as substrate; assay type: ADME
Substance-P receptor = Substance-P receptor (Homo sapiens, UniProt P25103); assay: Displacement of [3H]SP from NK1 receptor in human IM9 cells
Gerbillinae [2] = assay: Inhibition of [Sar9, Met(O2)11]SP-induced foot tapping in sc dosed gerbil
Liver microsomes = assay: Metabolic stability in human liver microsome assessed as ratio of half life between CYP2D6-deficient microsome and CYP2D6-deficient microsome with addition of exogenous CYP2D6; assay type: ADME
Method in brief: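 Half-lives were measured in CYP2D6-deficient human liver microsomes with and without added exogenous CYP2D6. The value is the ratio of the half-life without CYP2D6 to the half-life with it.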

CYP2D6 = CYP2D6 (Homo sapiens, UniProt P10635); assay: (§1) Inhibition of human CYP2D6 at 5 uM; assay type: ADME
Mustela putorius furo [3] = assay: Antiemetic activity against cisplatin-induced emesis in sc dosed ferrets; assay type: functional, organism-based
Method in brief: (§2)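 Ferrets were given the test compound sc 30 min before cisplatin (10 mg/kg, ip). Retching and vomiting/gagging episodes were counted against vehicle control. Groups were n = 4–5, data are mean ± SEM, and Student's t-test was used. Results are given as ED90 (mg/kg, sc) or as % inhibition at the stated dose.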

Gerbillinae [4] = assay: Inhibition of [Sar9, Met(O2)11]SP-induced foot tapping in gerbil at 1 mg/kg, sc relative to CP-122721
Gerbillinae [5] = assay: Inhibition of [Sar9, Met(O2)11]SP-induced foot tapping in gerbil at 0.1 mg/kg, sc relative to CP-122721; settings: for inhibition in vivo at 0.1 mg/kg / inhibition (INH): route subcutaneous, dose 0.1 mg/kg
Mustela putorius furo [6] = assay: Antiemetic activity against cisplatin-induced emesis in ferrets at 0.1 mg/kg, sc; assay type: functional; settings: route subcutaneous; method in brief: as §2
Mustela putorius furo [7] = assay: Antiemetic activity against cisplatin-induced emesis in ferrets at 1 mg/kg, sc; assay type: functional; settings: route subcutaneous; method in brief: as §2
Cytochrome P450 2D6 [8] = biological target: T1, Cytochrome P450 2D6; assay: as §1; assay type: ADME; settings: 5 µM
Mustela putorius furo [9] = assay: Antiemetic activity against cisplatin-induced emesis in ferrets at 0.3 mg/kg, sc; assay type: functional; settings: route subcutaneous; method in brief: as §2
[10] = substrate: COc1cc2c(cc1CN[C@H]1CCCN[C@H]1c1ccccc1)[C@](C)(C(F)(F)F)OCC2; assay: Activity of CYP2D6 for N-dealkylation in human liver microsomes; assay type: ADME, Microsome
[11] = substrate: COc1cc2c(cc1CN[C@H]1CCCN[C@H]1c1ccccc1)[C@](C)(C(F)(F)F)OCC2; assay: Activity of CYP2D6 for hydroxylation in human liver microsomes; assay type: ADME, Microsome
[12] = Mustela putorius, sc, read-out: ED90
[13] = dose 1 mg/kg, route subcutaneous

Sequence of Substance-P receptor (P25103 whole entry): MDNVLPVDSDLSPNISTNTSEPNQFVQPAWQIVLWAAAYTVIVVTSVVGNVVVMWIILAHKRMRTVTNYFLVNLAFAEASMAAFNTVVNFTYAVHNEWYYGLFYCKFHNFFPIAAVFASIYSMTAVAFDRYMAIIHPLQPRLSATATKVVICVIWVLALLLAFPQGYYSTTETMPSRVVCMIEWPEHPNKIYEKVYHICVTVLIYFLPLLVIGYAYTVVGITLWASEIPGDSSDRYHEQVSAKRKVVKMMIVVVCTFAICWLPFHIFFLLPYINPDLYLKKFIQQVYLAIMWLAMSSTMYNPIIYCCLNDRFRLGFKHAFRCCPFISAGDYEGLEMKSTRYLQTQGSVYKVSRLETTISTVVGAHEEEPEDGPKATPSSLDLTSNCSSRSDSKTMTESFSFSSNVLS

Row | Molecule | Ki (Cytochrome P450 2D6 [1]) | IC50 (Substance-P receptor) | Ratio (Liver microsomes) | inhibition at 5 µM (CYP2D6) | inhibition (INH) (Cytochrome P450 2D6 [8]) | inhibition (INH) (Gerbillinae [4]; [13]) | inhibition (INH) (Gerbillinae [5]) | also measured
1 | COc1ccc(C(C)C(F)(F)F)cc1CN[C@H]1CCCN[C@H]1c1ccccc1 (mixture of isomers) | 840 nM | 0.4 nM | 2.2 | 65.9% |  |  |  | ED50 (Gerbillinae [2]): 0.82 mg/kg; ED90 (Mustela putorius furo [3]): 0.3 mg/kg; ED100 (Mustela putorius furo [3]): >=1 mg kg-1
2 | COc1ccc(C(C)(OC)C(F)(F)F)cc1CN[C@H]1CCCN[C@H]1c1ccccc1 (mixture of isomers) |  |  |  | 62.6% |  |  |  | inhibition in vivo at 1 mg/kg (Gerbillinae [4]; Gerbillinae, sc, dose 1 mg/kg, route subcutaneous): 55%; ED50 (Gerbillinae [2]): 0.11 mg/kg; inhibition in vivo at 0.1 mg/kg (Gerbillinae [5]; Gerbillinae, sc): 63%; inhibition in vivo at 0.1 mg/kg (Mustela putorius furo [6]): 15%
3 | COc1cc2c(cc1CN[C@H]1CCCN[C@H]1c1ccccc1)C(C(F)(F)F)CC2 (mixture of isomers; 10) |  | 0.9 nM |  |  | 74.2% |  |  | ED50 (Gerbillinae [2]): 0.11 mg/kg; inhibition in vivo at 1 mg/kg (Mustela putorius furo [7]): 100%; ED100 (Mustela putorius furo [3]): 1 mg/kg; ED90 (Mustela putorius furo [3]; [12]): 0.12 mg/kg
4 | COc1cc2c(cc1CN[C@H]1CCCN[C@H]1c1ccccc1)C(C(F)(F)F)CC2 (mixture of isomers; 11) | 520 nM | 0.4 nM | 10.6 | 75.9% |  |  |  | % inhibition at 1 mg/kg (Gerbillinae [4]; Gerbillinae, sc): 88%; % inhibition at 0.1 mg/kg (Gerbillinae [5]; Gerbillinae, sc): 79%
5 | COc1cc2c(cc1CN[C@H]1CCCN[C@H]1c1ccccc1)C(C)(C(F)(F)F)OC2 (mixture of isomers; 14) |  | < 0.1 nM |  |  | 41.8% | 69% | 15% | 
6 | COc1cc2c(cc1CN[C@H]1CCCN[C@H]1c1ccccc1)C(C)(C(F)(F)F)OC2 (mixture of isomers; 15) | 660 nM | < 0.1 nM | 2.1 |  | 73% | 77% |  | ED100 (Mustela putorius furo [3]): 0.3 mg/kg; ED90 (Mustela putorius furo [3]; [12]): 0.05 mg/kg
7 | COc1cc2c(cc1CN[C@H]1CCCN[C@H]1c1ccccc1)C(C)(C(F)(F)F)OC2 (mixture of isomers; 16) |  | 0.16 nM |  |  | 81% | 94% | 87% | inhibition in vivo at 0.3 mg/kg (Mustela putorius furo [9]): 99%
8 | COc1cc2c(cc1CN[C@H]1CCCN[C@H]1c1ccccc1)C(C(F)(F)F)CCC2 (mixture of isomers; 17) |  | 0.5 nM | 7.35 |  | 76.5% | 77% |  | inhibition in vivo at 0.1 mg/kg (Gerbillinae [5]; Gerbillinae, sc): 55%; ED100 (Mustela putorius furo [3]): 1 mg/kg; ED90 (Mustela putorius furo [3]; [12]): 0.17 mg/kg
9 | COc1cc2c(cc1CN[C@H]1CCCN[C@H]1c1ccccc1)C(C(F)(F)F)CCC2 (mixture of isomers; 18) |  | < 0.1 nM |  | 85.4% |  |  |  | 
10 | COc1cc2c(cc1CN[C@H]1CCCN[C@H]1c1ccccc1)C(C)(C(F)(F)F)CCC2 (mixture of isomers; 19) |  | 0.21 nM | 1.58 |  |  | 85% | 21% | 
11 | COc1cc2c(cc1CN[C@H]1CCCN[C@H]1c1ccccc1)C(C)(C(F)(F)F)CCC2 (mixture of isomers; 20) |  | < 0.1 nM |  |  | 42% | 65% | 0% | 
12 | COc1cc2c(cc1CN[C@H]1CCCN[C@H]1c1ccccc1)C(C)(C(F)(F)F)CCC2 (mixture of isomers; 21) | 120 nM | < 0.1 nM | 1.8 |  |  | 91% | 86% | inhibition in vivo at 0.1 mg/kg (Mustela putorius furo [6]): 97%
13 | COc1cc2c(cc1CN[C@H]1CCCN[C@H]1c1ccccc1)C(C)(C(F)(F)F)CCC2 (mixture of isomers; 22) |  | 0.34 nM |  |  | 90% | 87% | 26% | 
14 | COc1ccc(C(C)C)cc1CN[C@H]1C2CCN(CC2)[C@H]1C(c1ccccc1)c1ccccc1 [EZLOPITANT] | 420 nM |  | 1.8 | 64.1% |  |  |  | ED90 (Mustela putorius furo [3]; [12]): 2.1 mg/kg
15 | B1 |  |  |  |  |  |  |  | Km [10]: 2.3 µM; Km [11]: 16.6 µM

Reference: ChEMBL document CHEMBL1155909, “Discovery and stereoselective synthesis of the novel isochroman neurokinin-1 receptor antagonist 'CJ-17,493'” (Bioorg Med Chem, 2008)
